Data set [1] in a line: Half life in mouse at 5 mg/kg, iv or 10 mg/kg, po. It counts as ADME, organism-based. The settings on record: in vivo. Put shortly: (§1)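 Mice dosed at 5 mg/kg i.v. or 10 mg/kg p.o., 3 mice per group. Values given as average ± SEM.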
Data set [2] is described as follows: Volume of distribution at steady state in mouse 5 mg/kg, iv or 10 mg/kg, po. It counts as ADME, organism-based. Particulars: in vivo, read-out: Vdss. Put shortly: as §1
Data set [3] is described as follows: Metabolic stability in human liver microsome after 10 mins. It counts as ADME. The settings on record: liver microsomes, read-out: Stability. Put shortly:
(§2)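 Rat or pooled human (10 donors) liver microsomes at about 1 mg/mL protein, 1 mM NADPH, 56 mM potassium phosphate pH 7.4, compound 3 µM final, 37 °C. Quenched with acetonitrile and parent drug quantified by LC/MS/MS. Percent parent remaining at 10 min, n = 1.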
A general note: Liver microsomes are vesicles of endoplasmic reticulum, rich in cytochrome P450 enzymes.

Data set [4] in a line: Drug level in rat plasma at 10 mg/kg, po after 0.5 hrs. It counts as ADME, organism-based. Details: dose 10 mg/kg, route oral. Put shortly:
(§3)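 Rats given a single oral 10 mg/kg dose in 9/0.5/0.5 water/EtOH/Tween 80. Plasma drug level measured at 0.5 h and AUC0-4h calculated, each as the average of 2 rats.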

Data set [5] is described as follows: Bioavailability in mouse at 10 mg/kg, po. It counts as ADME, organism-based. Particulars: in vivo. Put shortly:
as §1

The subject of data set [6] is Caco-2. The experiment in a line: Intrinsic permeability across human Caco-2 cells. The class given is ADME, cell-based. In general terms: Caco-2 cells form a polarised layer with tight junctions and transporters.
Data set [7] in a line: Cmax in mouse at 5 mg/kg, iv or 10 mg/kg, po. The class given is ADME, organism-based. The settings on record: in vivo. The method, boiled down: as §1
Data set [8] in a line: Mean residence time in mouse at 5 mg/kg, iv or 10 mg/kg, po. It counts as ADME, organism-based. Particulars: in vivo. Put shortly: as §1
Data set [9] is described as follows: AUC (0 to 8 hrs) in mouse 5 mg/kg, iv or 10 mg/kg, po. Particulars: plasma. It counts as ADME, organism-based. The method, boiled down: as §1
The nature of data set [10]: Tmax in mouse at 5 mg/kg, iv or 10 mg/kg, po. It counts as ADME, organism-based. Particulars: in vivo. The method, boiled down: as §1
A short description of data set [11]: AUC (0 to 4 hrs) in rat at 10 mg/kg, po. The class given is ADME, organism-based. Particulars: plasma. Further details: time < 4 hr, dose 10 mg/kg, route oral. The method, boiled down:
as §3

Data set [12] in a line: Metabolic stability in rat liver microsome after 10 mins. The class given is ADME. Particulars: liver microsomes, read-out: Stability. The method, boiled down:
as §2

Data set [13] can be described thus: Clearance in mouse at 5 mg/kg, iv or 10 mg/kg, po. It counts as ADME, organism-based. Particulars: in vivo. Put shortly:
as §1

A word on the half-life: it is the time needed for the level to fall by half in the phase considered. What is called bioavailability is dose-corrected exposure relative to a reference, in per cent. Higher therefore signals much systemic uptake. As a reminder, the Papp is a coefficient for how fast a substance crosses the barrier. The Cmax is the highest concentration seen after dosing. As a reminder, the MRT is a mean duration of stay, worked out from the concentration-time curve. In general, AUC(0-t) refers to the area under the concentration-time curve up to a stated or last time point. Low readings indicate low exposure, high ones high exposure. The term Tmax denotes the time at which the peak concentration occurs. The compound `CCNC(=O)c1cn2ncnc(Nc3cc(C(=O)NOC)ccc3C)c2c1C` gave a half-life in data set [1] of 2.2 h. Further, the Vd in [2] is 7.6 L/kg. The remaining at 10 min in data set [3] amounted to 69%; in data set [12] it was 100%. In [4], this compound displayed a concentration at 0.5 h of 0.8 µM. The compound also returned a bioavailability in data set [5] of 79%. In addition, in data set [6], the apparent permeability (Papp) was 2 ×10⁻⁶ cm/s. Further, the Cmax in data set [7] was 3.1 µM. Besides, the MRT in [8] was 1.4 h. Moreover, in data set [9], the AUC(0-t) worked out at 3.6 µM·h. Moreover, the time to peak (Tmax) in data set [10] turned out to be 0.25 h. In [11], the AUC(0-t) at 4 h is 0.7 µM·h. In addition, the clearance in data set [13] was 93 mL/min/kg.

For `CONC(=O)c1ccc(C)c(Nc2ncnn3cc(C(=O)NCc4ccccn4)c(C)c23)c1`, the concentration at 0.5 h in data set [4] is 3.4 µM. Further, the AUC(0-t) at 4 h in [11] was determined as 2.8 µM·h.

For the compound `CONC(=O)c1ccc(C)c(Nc2ncnn3cc(C(=O)N[C@@H](C)c4ccccc4)c(C)c23)c1`, the half-life in [1] is 1.2 h. Further, the Vd in data set [2] worked out at 1.5 L/kg. Moreover, the remaining at 10 min in data set [3] stood at 72%; in data set [12], 90%. In [4], the concentration at 0.5 h turned out to be 2.1 µM. In addition, in data set [5], the bioavailability came to 34%. Besides, the apparent permeability coefficient (Papp) in [6] was 13.1 ×10⁻⁶ cm/s. This compound also came in with a Cmax in data set [7] of 3.7 µM. The compound also gave an MRT in [8] of 0.8 h. In [9], this compound came in with an AUC(0-t) of 3.8 µM·h. In addition, in data set [10], the time of peak concentration (Tmax) worked out at 0.5 h. In [11], this compound had an AUC(0-t) at 4 h of 2.1 µM·h. The clearance in data set [13] stood at 31 mL/min/kg.

For `CCCNC(=O)c1cn2ncnc(Nc3cc(NC(=O)OCC)ccc3C)c2c1C`, the concentration at 0.5 h in [4] is 0.4 µM. For the same compound, the AUC(0-t) at 4 h in [11] came to 0.7 µM·h.

For `CCCNC(=O)c1cn2ncnc(Nc3cc(C(=O)NOC)ccc3C)c2c1C`, the half-life in data set [1] is 2.5 h. The Vd in [2] worked out at 1.6 L/kg. Also, the remaining at 10 min in data set [3] came out at 83%; in data set [12] it was 82%. This compound displayed a concentration at 0.5 h in data set [4] of 6.6 µM. For the same compound, the bioavailability in data set [5] stood at 97%. The compound also showed a Papp in data set [6] of 5.8 ×10⁻⁶ cm/s. In [7], this compound came in with a Cmax of 18 µM. In data set [8], this compound gave a mean residence time MRT of 1 h. The compound further yielded an exposure AUC(0-t) in data set [9] of 13 µM·h. The time to peak (Tmax) in data set [10] was determined as 0.25 h. Moreover, the AUC(0-t) at 4 h in [11] was 2.1 µM·h. In [13], the clearance worked out at 28 mL/min/kg.

`CONC(=O)c1ccc(C)c(Nc2ncnn3cc(C(=O)NC(C)C)c(C)c23)c1` displayed a concentration at 0.5 h in data set [4] of 3.8 µM. The compound further gave an AUC(0-t) at 4 h in data set [11] of 3.7 µM·h.

With `CC[C@H](C)NC(=O)c1cn2ncnc(Nc3cc(C(=O)NOC)ccc3C)c2c1C`, the remaining at 10 min in data set [3] was determined as 62%; in data set [12] it was 96%. In data set [4], the concentration at 0.5 h came out at 4.3 µM. Besides, in data set [11], the area under the curve AUC(0-t) at 4 h worked out at 9.2 µM·h.

Values taken from ChEMBL document CHEMBL1140698, “Design, synthesis, and anti-inflammatory properties of orally active 4-(phenylamino)-pyrrolo[2,1-f][1,2,4]triazine p38alpha mitogen-activated protein kinase inhibitors” (J Med Chem, 2008).
